Measured values reported in ChEMBL document CHEMBL4673343, “Lythrum salicaria Ellagitannins Stimulate IPEC-J2 Cells Monolayer Formation and Inhibit Enteropathogenic Escherichia coli Growth and Adhesion” (J Nat Prod, 2020).
≈ marks a conversion by molar mass, not a printed value. Calls of active or inactive are those of the source. The rule behind the calls is not given here.

Legend:
IPEC-J2 [1] = experiment: Induction of porcine IPEC-J2 cells monolayer development assessed as increase in transepithelial electrical resistance at 50 uM after 6 days by voltammetric method; format: functional, cell-based; details: Sus scrofa domesticus, time 6.0 day
Escherichia coli [2] = experiment: Growth inhibition of Escherichia coli DSM 2840 at 20 to 500 uM measured every 5 mins for 24 hrs by turbidometric analysis; format: functional, organism-based; details: dose 20-500 µM, time hrs <=24
Summary of the method: (§1)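 Strains were revived from cryostocks and passaged twice daily in BHI with shaking at 37 °C over 2 days. Double-strength BHI plus diluted test stock (compounds in DMSO, 0.22 μm filtered), inoculum at final 10^4 CFU/mL, film-sealed for anaerobic conditions, 37 °C in plate reader. OD690 was read every 5 min for 24 h; lag time came from the lag-exponential method. Three independent experiments were run, each in triplicate.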

Escherichia coli [3] = experiment: Growth inhibition of Escherichia coli 0147:K89:K88 at 20 to 500 uM measured every 5 mins for 24 hrs by turbidometric analysis; format: functional, organism-based; details: dose 20-500 µM, time hrs <=24
Summary of the method: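 Compound stocks were made in DMSO and filtered. The turbidimetric assay used double-strength BHI, 20–500 μM, E. coli at final 10^4 CFU/mL, and sealed anaerobic plates at 37 °C. OD690 was read every 5 min over 24 h.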

Escherichia coli [4] = experiment: Antibacterial activity against Escherichia coli by two-fold serial dilution method; format: functional
Escherichia coli [5] = experiment: Antibacterial activity against heat labile toxin gene positive Escherichia coli; format: functional
Escherichia coli [6] = experiment: Antibacterial activity against heat stable toxin gene positive Escherichia coli; format: functional
Escherichia coli [7] = experiment: Antibacterial activity against invasive E gene positive Escherichia coli; format: functional
Escherichia coli [8] = experiment: Antibacterial activity against Escherichia coli; format: functional
Summary of the method: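 Strains: enteropathogenic E. coli O147:K89:K88 (Abbotstown) and non-fimbriated DSM 2840. Both were subcultured in BHI with shaking at 37 °C for 2 days, then inoculated at 10^4 CFU/mL final in BHI microplates. Extract stock was in water and pure compounds in DMSO, tested at 20–2000 μg/mL (extract), with ciprofloxacin as positive control. Plates were sealed for anaerobic conditions at 37 °C, and OD690 was read every 5 min for 24 h. MIC-level wells were plated on BHI agar (48 h). Three independent experiments were run in triplicate.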

Escherichia coli [9] = experiment: Antibacterial activity against Shiga-like toxin positive Escherichia coli; format: functional
Escherichia coli [10] = experiment: Antibacterial activity against Escherichia coli ATCC 25922; format: functional
Escherichia coli [11] = experiment: Antibacterial activity against Escherichia coli IFO 3972; format: functional
IPEC-J2 [12] = experiment: Induction of porcine IPEC-J2 cells monolayer development assessed as increase in transepithelial electrical resistance at 20 uM after 6 days by voltammetric method; format: functional, cell-based; details: Sus scrofa domesticus, time 6.0 day
Summary of the method: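 IPEC-J2 cells were seeded at 5 × 10^5/insert (0.4 μm PET) and cultured until TEER exceeded 1 kΩ cm2 (day 7). Apical medium was then replaced with 20 μM compound or PBS and renewed at day 10, with basolateral medium changed in parallel. TEER was read with an EVOM2 chopstick electrode at days 10 and 13. Mann–Whitney test versus PBS.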

Escherichia coli [13] = experiment: Growth inhibition of Escherichia coli 0147:K89:K88 infected in porcine IPEC-J2 cells assessed as inhibition of EPEC adhesion 100 uM preincubated for 24 hrs followed by compound wash subsequently infected with bacteria by CFDA-SE staining based flow cytometric analysis; format: functional; details: 0147:K89:K88, IPEC-J2, in Sus scrofa
Summary of the method: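 IPEC-J2 cells were seeded at 10^5/well and grown 7 days. On day 8 they were treated 24 h, then washed twice with warm PBS and given antibiotic-free medium. Infection used CFDA-SE-labelled (1 mM, 120 min, 37 °C) O147:K89:K88 at MOI 100 for 45 min, followed by three PBS washes and trypsinization. Flow cytometry measured MFI over 10 000 events. Mean ± SD of three experiments in triplicate; Dunnett's test versus PBS.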

Escherichia coli [14] = experiment: Growth inhibition of Escherichia coli 0147:K89:K88 measured every 5 mins for 24 hrs by turbidometric analysis; format: functional; details: time hrs <=24; summary of the method: as §1
Escherichia coli [15] = experiment: Growth inhibition of Escherichia coli DSM 2840 assessed as lag time at 500 uM measured every 5 mins for 24 hrs by turbidometric analysis (reference value: 312 min); format: functional; details: time hrs <=24; summary of the method: as §1
Escherichia coli [16] = experiment: Growth inhibition of Escherichia coli DSM 2840 assessed as lag time at 200 uM measured every 5 mins for 24 hrs by turbidometric analysis (reference value: 312 min); format: functional; details: time hrs <=24; summary of the method: as §1
Escherichia coli [17] = experiment: Growth inhibition of Escherichia coli DSM 2840 assessed as lag time at 100 uM measured every 5 mins for 24 hrs by turbidometric analysis (reference value: 312 min); format: functional; details: time hrs <=24; summary of the method: as §1
Escherichia coli [18] = experiment: Growth inhibition of Escherichia coli DSM 2840 assessed as lag time at 50 uM measured every 5 mins for 24 hrs by turbidometric analysis (reference value: 312 min); format: functional; details: time hrs <=24; summary of the method: as §1
Escherichia coli [19] = experiment: Growth inhibition of Escherichia coli DSM 2840 assessed as lag time at 10 uM measured every 5 mins for 24 hrs by turbidometric analysis (reference value: 312 min); format: functional; details: time hrs <=24; summary of the method: as §1
Escherichia coli [20] = experiment: Growth inhibition of Escherichia coli DSM 2840 assessed as lag time at 20 uM measured every 5 mins for 24 hrs by turbidometric analysis (reference value: 312 min); format: functional; details: time hrs <=24; summary of the method: as §1
Escherichia coli [21] = experiment: Growth inhibition of Escherichia coli DSM 2840 assessed as lag time at 5 uM measured every 5 mins for 24 hrs by turbidometric analysis (reference value: 312 min); format: functional; details: time hrs <=24; summary of the method: as §1
Escherichia coli [22] = experiment: Growth inhibition of Escherichia coli 0147:K89:K88 assessed as lag time at 500 uM measured every 5 mins for 24 hrs by turbidometric analysis (reference value: 300 min); format: functional; details: time hrs <=24; summary of the method: as §1
Escherichia coli [23] = experiment: Growth inhibition of Escherichia coli 0147:K89:K88 assessed as lag time at 200 uM measured every 5 mins for 24 hrs by turbidometric analysis (reference value: 300 min); format: functional; details: time hrs <=24; summary of the method: as §1
Escherichia coli [24] = experiment: Growth inhibition of Escherichia coli 0147:K89:K88 assessed as lag time at 100 uM measured every 5 mins for 24 hrs by turbidometric analysis (reference value: 300 min); format: functional; details: time hrs <=24; summary of the method: as §1
Escherichia coli [25] = experiment: Growth inhibition of Escherichia coli 0147:K89:K88 assessed as lag time at 50 uM measured every 5 mins for 24 hrs by turbidometric analysis (reference value: 300 min); format: functional; details: time hrs <=24; summary of the method: as §1
Escherichia coli [26] = experiment: Growth inhibition of Escherichia coli 0147:K89:K88 assessed as lag time at 20 uM measured every 5 mins for 24 hrs by turbidometric analysis (reference value: 300 min); format: functional; details: time hrs <=24; summary of the method: as §1
Escherichia coli [27] = experiment: Growth inhibition of Escherichia coli 0147:K89:K88 assessed as lag time at 10 uM measured every 5 mins for 24 hrs by turbidometric analysis (reference value: 300 min); format: functional; details: time hrs <=24; summary of the method: as §1
Escherichia coli [28] = experiment: Growth inhibition of Escherichia coli 0147:K89:K88 assessed as lag time at 5 uM measured every 5 mins for 24 hrs by turbidometric analysis (reference value: 300 min); format: functional; details: time hrs <=24; summary of the method: as §1
Escherichia coli [29] = experiment: Growth inhibition of Escherichia coli DSM 2840 assessed as doubling time at 500 uM measured every 5 mins for 24 hrs by turbidometric analysis (reference value: 31.6 +/- 0.8 min); format: functional; details: time hrs <=24; summary of the method: as §1
Escherichia coli [30] = experiment: Growth inhibition of Escherichia coli DSM 2840 assessed as doubling time at 200 uM measured every 5 mins for 24 hrs by turbidometric analysis (reference value: 31.6 +/- 0.8 min); format: functional; details: time hrs <=24; summary of the method: as §1
Escherichia coli [31] = experiment: Growth inhibition of Escherichia coli DSM 2840 assessed as doubling time at 100 uM measured every 5 mins for 24 hrs by turbidometric analysis (reference value: 31.6 +/- 0.8 min); format: functional; details: time hrs <=24; summary of the method: as §1
Escherichia coli [32] = experiment: Growth inhibition of Escherichia coli DSM 2840 assessed as doubling time at 50 uM measured every 5 mins for 24 hrs by turbidometric analysis (reference value: 31.6 +/- 0.8 min); format: functional; details: time hrs <=24; summary of the method: as §1
Escherichia coli [33] = experiment: Growth inhibition of Escherichia coli DSM 2840 assessed as doubling time at 20 uM measured every 5 mins for 24 hrs by turbidometric analysis (reference value: 31.6 +/- 0.8 min); format: functional; details: time hrs <=24; summary of the method: as §1
Escherichia coli [34] = experiment: Growth inhibition of Escherichia coli DSM 2840 assessed as doubling time at 10 uM measured every 5 mins for 24 hrs by turbidometric analysis (reference value: 31.6 +/- 0.8 min); format: functional; details: time hrs <=24; summary of the method: as §1
Escherichia coli [35] = experiment: Growth inhibition of Escherichia coli DSM 2840 assessed as doubling time at 5 uM measured every 5 mins for <=24 hrs by turbidometric analysis (reference value: 31.6 +/- 0.8 min); format: functional; details: time hrs <=24; summary of the method: as §1
Escherichia coli [36] = experiment: Growth inhibition of Escherichia coli 0147:K89:K88 assessed as doubling time at 500 uM measured every 5 mins for 24 hrs by turbidometric analysis (reference value: 34.1 +/- 0.5 min); format: functional; details: time hrs <=24; summary of the method: as §1
Escherichia coli [37] = experiment: Growth inhibition of Escherichia coli 0147:K89:K88 assessed as doubling time at 200 uM measured every 5 mins for 24 hrs by turbidometric analysis (reference value: 34.1 +/- 0.5 min); format: functional; details: time hrs <=24; summary of the method: as §1
Escherichia coli [38] = experiment: Growth inhibition of Escherichia coli 0147:K89:K88 assessed as doubling time at 100 uM measured every 5 mins for 24 hrs by turbidometric analysis (reference value: 34.1 +/- 0.5 min); format: functional; details: time hrs <=24; summary of the method: as §1
Escherichia coli [39] = experiment: Growth inhibition of Escherichia coli 0147:K89:K88 assessed as doubling time at 50 uM measured every 5 mins for 24 hrs by turbidometric analysis (reference value: 34.1 +/- 0.5 min); format: functional; details: time hrs <=24; summary of the method: as §1
Escherichia coli [40] = experiment: Growth inhibition of Escherichia coli 0147:K89:K88 assessed as doubling time at 20 uM measured every 5 mins for 24 hrs by turbidometric analysis (reference value: 34.1 +/- 0.5 min); format: functional; details: time hrs <=24; summary of the method: as §1
Escherichia coli [41] = experiment: Growth inhibition of Escherichia coli 0147:K89:K88 assessed as doubling time at 10 uM measured every 5 mins for 24 hrs by turbidometric analysis (reference value: 34.1 +/- 0.5 min); format: functional; details: time hrs <=24; summary of the method: as §1
Escherichia coli [42] = experiment: Growth inhibition of Escherichia coli 0147:K89:K88 assessed as doubling time at 5 uM measured every 5 mins for 24 hrs by turbidometric analysis (reference value: 34.1 +/- 0.5 min); format: functional; details: time hrs <=24; summary of the method: as §1

O=c1oc2cc(O)ccc2c2cc(O)c(O)cc12
Activity (IPEC-J2 [1]): inactive
growth inhibition (GI) (Escherichia coli [2]): inactive
growth inhibition (GI) (Escherichia coli [3]): inactive

O=c1oc2cc(O)ccc2c2ccc(O)cc12
Activity (IPEC-J2 [1]): inactive
growth inhibition (GI) (Escherichia coli [2]): inactive
growth inhibition (GI) (Escherichia coli [3]): inactive

O=C1OC[C@H]2OC(=O)c3cc(O)c(O)c(O)c3-c3c(O)c(O)c(O)c4c3C(=O)O[C@H]([C@H]3OC(=O)c5c-4c(O)c(O)c(O)c5[C@H]3O)[C@@H]2OC(=O)c2cc(O)c(O)c(O)c2-c2c1cc(O)c(O)c2O [CASTALAGIN]
MIC (Escherichia coli [4]): 533 µM (≈ 498 µg/mL)
MIC (Escherichia coli [5]): 705 µM (≈ 659 µg/mL)
MIC (Escherichia coli [6]): 705 µM (≈ 659 µg/mL)
MIC (Escherichia coli [7]): 705 µM (≈ 659 µg/mL)
MIC (Escherichia coli [8]): 705 µM (≈ 659 µg/mL)
MIC (Escherichia coli [9]): 705 µM (≈ 659 µg/mL)
MIC (Escherichia coli [10]): 705 µM (≈ 659 µg/mL)
MIC (Escherichia coli [11]): 705 µM (≈ 659 µg/mL)
Activity (IPEC-J2 [12]): Active
inhibition at 100 µM (Escherichia coli [13]): 37.7%
MIC (Escherichia coli [14]): 500 µM (≈ 467 µg/mL)
Time (Escherichia coli [15]): >1440 min
Time (Escherichia coli [16]): 870 min
Time (Escherichia coli [17]): 515 min
Time (Escherichia coli [18]): 422 min
Time (Escherichia coli [19]): 320 min
Time (Escherichia coli [20]): 347 min
Time (Escherichia coli [21]): 322 min
Time (Escherichia coli [22]): >1440 min
Time (Escherichia coli [23]): 722 min
Time (Escherichia coli [24]): 647 min
Time (Escherichia coli [25]): 502 min
Time (Escherichia coli [26]): 380 min
Time (Escherichia coli [27]): 310 min
Time (Escherichia coli [28]): 317 min
Time (Escherichia coli [29]): >1440 min
Time (Escherichia coli [30]): 56.8 min
Time (Escherichia coli [31]): 42.9 min
Time (Escherichia coli [32]): 43 min
Time (Escherichia coli [33]): 38.1 min
Time (Escherichia coli [34]): 34.9 min
Time (Escherichia coli [35]): 33.4 min
Time (Escherichia coli [36]): >1440 min
Time (Escherichia coli [37]): 35.9 min
Time (Escherichia coli [38]): 36.6 min
Time (Escherichia coli [39]): 45.3 min
Time (Escherichia coli [40]): 45.6 min
Time (Escherichia coli [41]): 34.3 min
Time (Escherichia coli [42]): 36.8 min
